# In ChEMBL document CHEMBL1127551, “(6,7-Diaryldihydropyrrolizin-5-yl)acetic acids, a novel class of potent dual inhibitors of both cyclooxygenase and 5-lipoxygenase” (J Med Chem, 1994):
# How the values were obtained:
# Cyclooxygenase = molecular target: T1, Cyclooxygenase (Bos taurus, UniProt O62664+O62698); test: Inhibition of Prostaglandin G/H synthase in bovine thrombocyte intact cell assay.
# T1 sequence (O62664 whole entry): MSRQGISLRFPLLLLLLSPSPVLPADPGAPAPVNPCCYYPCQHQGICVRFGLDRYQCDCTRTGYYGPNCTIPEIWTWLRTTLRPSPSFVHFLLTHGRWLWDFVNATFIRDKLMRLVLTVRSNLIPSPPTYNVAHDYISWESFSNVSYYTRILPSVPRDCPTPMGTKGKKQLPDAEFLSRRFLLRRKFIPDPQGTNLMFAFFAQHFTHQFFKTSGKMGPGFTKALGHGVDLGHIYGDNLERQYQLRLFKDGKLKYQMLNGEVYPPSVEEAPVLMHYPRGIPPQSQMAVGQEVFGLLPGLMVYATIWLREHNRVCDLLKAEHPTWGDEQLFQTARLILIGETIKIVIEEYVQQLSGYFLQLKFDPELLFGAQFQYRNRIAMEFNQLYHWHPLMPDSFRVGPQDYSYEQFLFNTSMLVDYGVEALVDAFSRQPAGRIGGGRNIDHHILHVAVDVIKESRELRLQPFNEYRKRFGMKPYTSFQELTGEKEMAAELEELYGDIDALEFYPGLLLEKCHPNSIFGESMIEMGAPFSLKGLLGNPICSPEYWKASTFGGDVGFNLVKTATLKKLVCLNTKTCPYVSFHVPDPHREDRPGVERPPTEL
# T1 sequence (O62698 whole entry): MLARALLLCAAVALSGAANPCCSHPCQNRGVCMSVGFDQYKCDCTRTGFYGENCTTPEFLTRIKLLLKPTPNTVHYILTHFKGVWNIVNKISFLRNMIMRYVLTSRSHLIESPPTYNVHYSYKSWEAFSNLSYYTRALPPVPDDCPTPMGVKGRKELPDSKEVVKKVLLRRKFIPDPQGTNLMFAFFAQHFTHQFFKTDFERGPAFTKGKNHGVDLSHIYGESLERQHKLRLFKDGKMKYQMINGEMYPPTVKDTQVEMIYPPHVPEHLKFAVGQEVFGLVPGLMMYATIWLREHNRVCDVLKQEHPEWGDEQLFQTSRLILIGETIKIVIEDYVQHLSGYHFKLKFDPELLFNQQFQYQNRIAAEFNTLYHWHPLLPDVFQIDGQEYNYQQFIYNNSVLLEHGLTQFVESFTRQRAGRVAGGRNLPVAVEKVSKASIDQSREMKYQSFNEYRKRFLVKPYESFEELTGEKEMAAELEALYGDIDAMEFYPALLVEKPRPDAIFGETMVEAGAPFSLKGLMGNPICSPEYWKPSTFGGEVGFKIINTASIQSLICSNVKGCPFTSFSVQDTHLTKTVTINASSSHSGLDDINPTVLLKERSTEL
# Procedure, shortened: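 Intact thrombocytes isolated from fresh bovine blood by ficoll gradient centrifugation. Cells incubated with test compound, then stimulated with Ca-ionophore A 23187. IC50 taken as the average of at least two determinations.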
# [1] = molecular target: T2, Arachidonate 5-lipoxygenase (Bos taurus, UniProt Q9BEG3); test: Inhibition of 5-lipoxygenase in bovine PMNL cell assay.; assay type: cell-based
# T2 sequence (Q9BEG3 whole entry): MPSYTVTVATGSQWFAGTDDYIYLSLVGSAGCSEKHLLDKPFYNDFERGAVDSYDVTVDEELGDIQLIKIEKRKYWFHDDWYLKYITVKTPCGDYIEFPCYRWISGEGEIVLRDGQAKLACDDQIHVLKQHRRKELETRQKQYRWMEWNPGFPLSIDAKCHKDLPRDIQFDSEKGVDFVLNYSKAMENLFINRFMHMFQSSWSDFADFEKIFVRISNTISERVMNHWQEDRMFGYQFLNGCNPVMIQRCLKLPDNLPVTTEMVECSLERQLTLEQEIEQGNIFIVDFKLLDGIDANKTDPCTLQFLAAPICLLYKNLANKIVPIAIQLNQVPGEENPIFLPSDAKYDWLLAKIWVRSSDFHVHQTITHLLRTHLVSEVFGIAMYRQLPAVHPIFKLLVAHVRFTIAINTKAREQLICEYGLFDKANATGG
# Procedure, shortened: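 Intact polymorphonuclear leukocytes isolated from fresh bovine blood by ficoll gradient centrifugation. Cells incubated with test compound, then stimulated with Ca-ionophore A 23187. IC50 taken as the average of at least two determinations.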
# [2] = molecular target: T3, Polyunsaturated fatty acid 5-lipoxygenase (Homo sapiens, UniProt P09917); test: Inhibition of human 5-lipoxygenase in human cells; assay type: cell-based
# T3 sequence (P09917 whole entry): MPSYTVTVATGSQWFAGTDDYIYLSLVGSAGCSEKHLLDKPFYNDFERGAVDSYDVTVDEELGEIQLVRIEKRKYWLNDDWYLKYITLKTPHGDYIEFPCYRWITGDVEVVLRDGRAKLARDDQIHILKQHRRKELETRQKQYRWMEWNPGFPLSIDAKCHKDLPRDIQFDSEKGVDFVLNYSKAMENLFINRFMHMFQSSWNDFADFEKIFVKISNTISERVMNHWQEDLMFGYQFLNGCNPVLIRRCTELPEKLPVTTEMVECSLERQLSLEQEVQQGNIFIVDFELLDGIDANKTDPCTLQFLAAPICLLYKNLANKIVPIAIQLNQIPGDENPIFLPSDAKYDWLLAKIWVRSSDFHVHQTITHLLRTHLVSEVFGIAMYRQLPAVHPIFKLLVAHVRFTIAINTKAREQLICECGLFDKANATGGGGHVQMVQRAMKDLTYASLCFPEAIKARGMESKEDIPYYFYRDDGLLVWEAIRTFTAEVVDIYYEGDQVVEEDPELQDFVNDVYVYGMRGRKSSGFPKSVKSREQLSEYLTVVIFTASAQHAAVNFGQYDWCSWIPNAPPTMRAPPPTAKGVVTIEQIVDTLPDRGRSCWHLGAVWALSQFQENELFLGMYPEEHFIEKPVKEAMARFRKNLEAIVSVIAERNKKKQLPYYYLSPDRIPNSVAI
# Procedure, shortened: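 Intact PMNL isolated by Ficoll gradient centrifugation from fresh human blood; cells incubated with test compound, then stimulated with Ca-ionophore A 23187; 5-LO inhibition expressed as IC50.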
IC50 (Cyclooxygenase),IC50 [1],IC50 [2],Compound
4.5 µM,1700 nM,–,CC1(C)Cc2c(-c3ccccc3)c(-c3ccc(Cl)c(Cl)c3)c(CC(=O)O)n2C1
12 µM,4300 nM,–,CC1(C)Cc2c(-c3ccccc3)c(-c3cc(Cl)ccc3Cl)c(CC(=O)O)n2C1
0.1 µM,4000 nM,–,CC1(C)Cc2c(-c3ccccc3)c(-c3ccccc3)c(CC(=O)O)n2C1
0.1 µM,240 nM,–,COc1ccc(-c2c(-c3ccccc3)c3n(c2CC(=O)O)CC(C)(C)C3)cc1
0.03 µM,1500 nM,–,CC1(C)Cc2c(-c3ccccc3)c(-c3ccc([N+](=O)[O-])cc3)c(CC(=O)O)n2C1
1 µM,6000 nM,–,CC1(C)Cc2c(-c3ccccc3)c(-c3ccc(N)cc3)c(CC(=O)O)n2C1

# The next lines start with the compound.
Compound,IC50 (Cyclooxygenase),IC50 [1],IC50 [2]
CC1(C)Cc2c(-c3ccccc3)c(-c3ccc(Oc4ccccc4)cc3)c(CC(=O)O)n2C1,2 µM,1600 nM,–
CC1(C)Cc2c(-c3ccccc3)c(-c3ccc(O)cc3)c(CC(=O)O)n2C1,1.6 µM,7700 nM,–
CC1(C)Cc2c(-c3ccccc3)c(-c3ccc(F)cc3)c(CC(=O)O)n2C1,3.2 µM,> 10000 nM,–
CC1(C)Cc2c(-c3ccccc3)c(-c3ccc(Cl)cc3Cl)c(CC(=O)O)n2C1,18 µM,2100 nM,–
CC1(C)Cc2c(-c3ccccc3)c(-c3ccc(Cl)cc3)c(CC(=O)O)n2C1 [LICOFELONE],0.21 µM,180 nM,230 nM
CC(=O)Nc1ccc(-c2c(-c3ccccc3)c3n(c2CC(=O)O)CC(C)(C)C3)cc1,0.8 µM,10000 nM,–
O=C(O)Cc1c(-c2ccc(Cl)cc2)c(-c2ccccc2)c2n1CCC2,2 µM,1600 nM,–
CC1(C)Cc2c(-c3ccccc3)c(-c3ccc(Cl)c(Cl)c3Cl)c(CC(=O)O)n2C1,12 µM,1800 nM,–
CC1(C)Cc2c(-c3ccccc3)c(-c3ccc(C(C)(C)C)cc3)c(CC(=O)O)n2C1,20 µM,180 nM,–
CC1(C)Cc2c(-c3ccccc3)c(-c3cccc(Cl)c3)c(CC(=O)O)n2C1,3.6 µM,1700 nM,–
CC1(C)Cc2c(-c3ccc(Cl)cc3)c(-c3ccccc3)c(CC(=O)O)n2C1,3.4 µM,5200 nM,–
CC1(C)Cc2c(-c3ccccc3)c(-c3ccccc3Cl)c(CC(=O)O)n2C1,61 µM,4400 nM,–
